In ChEMBL document CHEMBL3612041, “Combating highly resistant emerging pathogen Mycobacterium abscessus and Mycobacterium tuberculosis with novel salicylanilide esters and carbamates” (Eur J Med Chem, 2015):
In brackets after ≈: the same amount, converted by molar mass.

Experiments:
[1] = Solubility of the compound in RPMI-1640/Sula media by spectrophotometric analysis; assay type: physicochemical
Outline: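 Solubility measured under assay conditions in RPMI and Sula media with 1 v/v% DMSO. Undissolved compound removed on a PVDF filter. 120 µL filtrate mixed with 80 µL acetonitrile, and concentration measured spectrophotometrically.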

[2] = tested on: Mycobacteroides abscessus; experiment: Antimycobacterial activity against Mycobacterium abscessus ATCC 19977 after 7 days by serial dilution method; assay type: functional
Outline: (§1)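 Serial dilution in in-house Sula semisynthetic medium, pH 6.5. Compounds added as DMSO solutions at 10 doses, final 0.05–100 µg/mL. Incubation at 37 °C, 7 days for M. abscessus and 28 days for M. tuberculosis strains. MIC taken as the lowest concentration giving visible growth inhibition, confirmed by CFU on drug-free Löwenstein-Jensen medium after further equal incubation. Repeated at least twice.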

[3] = tested on: Mycobacterium tuberculosis; experiment: Antimycobacterial activity against Mycobacterium tuberculosis H37Rv ATCC 27294 after 28 days by serial dilution method; assay type: functional; conditions: for MIC: Mycobacterium tuberculosis, H37Rv ATCC 27294, 672 h; outline: as §1
[4] = Selectivity index, ratio of IC50 for human MONO-MAC-6 cells to MIC for Mycobacterium tuberculosis H37Rv ATCC 27294; assay type: toxicity; conditions: read-out: Selectivity Index
[5] = tested on: MONO-MAC-6; experiment: Cytostatic activity against human MONO-MAC-6 cells assessed as cell viability after 16 hrs by MTT assay; assay type: cell-based; conditions: MONO-MAC-6, 16 h
Outline: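 MonoMac6 cells kept in RPMI-1640 with 10% FCS, 2 mM L-glutamine and gentamycin at 37 °C, 5% CO2. Cells plated 10⁵ per well and treated after 24 h for 16 h in serum-free RPMI (1.0 v/v% DMSO), 5×10⁻² to 10² µM. MTT at 367 µg/mL final for 3.5 h, crystals dissolved in DMSO, OD540 minus OD620. Cytotoxicity % versus untreated control fitted sigmoidally for IC50. Two independent experiments, 4–8 parallels.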

[6] = Selectivity index, ratio of IC50 for human MONO-MAC-6 cells to MIC for Mycobacterium abscessus ATCC 19977; assay type: toxicity; conditions: read-out: Selectivity Index
[7] = tested on: Mycobacteroides abscessus; experiment: Potency index, ratio of gentamicin MIC to compound MIC for Mycobacterium abscessus ATCC 19977; assay type: functional
[8] = tested on: Mycobacteroides abscessus; experiment: Potency index, ratio of ciprofloxacin MIC to compound MIC for Mycobacterium abscessus ATCC 19977; assay type: functional
[9] = Mycobacteroides abscessus, ATCC 19977, 168 h

Compound | solubility [1] [µM] | Activity [2] [CFU] | MIC [2, 9] [µM] | Activity [3] [CFU] | MIC [3] [µM] | selectivity ratio [4] | IC50 [5] [µM] | selectivity ratio [6] | Ratio [7] | Ratio [8] | MIC [2] [µM]
O=C(Oc1ccc(Cl)cc1C(=O)Nc1ccc(C(F)(F)F)cc1)c1cnc(Cl)cn1 | < 100 | 0 | 5.5 (≈ 2.51 µg/mL) | 3 | 1.1 (≈ 0.502 µg/mL) | 1 | 1.1 | 0.2 | – | – | –
O=C(O)c1cn(C2CC2)c2cc(N3CCNCC3)c(F)cc2c1=O [CIPROFLOXACIN] | – | – | 3 (≈ 0.994 µg/mL) | – | – | – | – | – | – | – | –
O=C(NCCCl)Oc1ccc(Br)cc1C(=O)Nc1ccc(C(F)(F)F)cc1 | < 50 | 0 | 4.3 (≈ 2 µg/mL) | 0 | 0.4 (≈ 0.186 µg/mL) | 23.3 | 9.3 | 2.2 | – | – | –
O=C(Oc1ccc(Br)cc1C(=O)Nc1ccc(Cl)c(Cl)c1)c1cnc(Cl)cn1 | < 100 | 0 | 1 (≈ 0.502 µg/mL) | 1 | 2 (≈ 1 µg/mL) | 2.9 | 5.7 | 5.7 | – | – | –
O=C(NCCCCl)Oc1ccc(Cl)cc1C(=O)Nc1ccc(C(=O)c2ccccc2)cc1 | < 50 | 0 | 42.5 (≈ 20 µg/mL) | 3 | 8.5 (≈ 4.01 µg/mL) | 1.9 | 16.1 | 0.4 | – | – | –
O=C(NCCCl)Oc1ccc(Cl)cc1C(=O)Nc1ccc(C(=O)c2ccccc2)cc1 | < 50 | 0 | 43.6 (≈ 19.9 µg/mL) | 2 | 8.7 (≈ 3.98 µg/mL) | 4.3 | 37.8 | 0.9 | – | – | –
O=C(c1ccccc1)c1ccc(NC(=O)c2cc(Br)ccc2O)cc1 | < 50 | 0 | 25.3 (≈ 10 µg/mL) | 2 | 12.7 (≈ 5.03 µg/mL) | 1.7 | 21.8 | 0.9 | – | – | –
O=C(NCCCCl)Oc1ccc(Cl)cc1C(=O)Nc1ccc(Cl)c(Cl)c1 | < 50 | 0 | 1.2 (≈ 0.523 µg/mL) | 0 | 2.3 (≈ 1 µg/mL) | 1.1 | 2.5 | 2.1 | – | – | –
CCCNC(=O)Oc1ccc(Cl)cc1C(=O)Nc1ccc(Cl)c(Cl)c1 | < 50 | 0 | 1.3 (≈ 0.522 µg/mL) | 0 | 0.2 (≈ 0.0803 µg/mL) | 35 | 7 | 5.4 | – | – | –
O=C(c1ccccc1)c1ccc(NC(=O)c2cc(Cl)ccc2O)cc1 | < 50 | 0 | 28.5 (≈ 10 µg/mL) | 3 | 14.2 (≈ 5 µg/mL) | 3.4 | 48 | 1.7 | – | – | –
O=C(Nc1ccc(C(F)(F)F)cc1)c1cc(Cl)ccc1O | – | 0 | 3.2 (≈ 1.01 µg/mL) | 0 | 1.6 (≈ 0.505 µg/mL) | – | 5.3 | – | – | – | –
NNC(=O)c1ccncc1 [ISONIAZID] | – | 26 | 292 (≈ 40 µg/mL) | 0 | 1.17 (≈ 0.16 µg/mL) | – | – | – | – | – | –
O=C(NCCCCl)Oc1ccc(Br)cc1C(=O)Nc1ccc(Cl)c(Cl)c1 | < 50 | 0 | 2.1 (≈ 1.01 µg/mL) | 2 | 0.4 (≈ 0.192 µg/mL) | 23.8 | 9.5 | 4.5 | – | – | –
O=C(Nc1ccc(Cl)c(Cl)c1)c1cc(Cl)ccc1O | < 100 | 0 | 3.2 (≈ 1.01 µg/mL) | 2 | 1.6 (≈ 0.507 µg/mL) | 2.3 | 3.6 | 1.1 | – | – | –
O=C(Nc1ccc(Cl)c(Cl)c1)c1cc(Br)ccc1O | < 100 | 0 | 7 (≈ 2.53 µg/mL) | 2 | 1.4 (≈ 0.505 µg/mL) | 2.5 | 3.5 | 0.5 | – | – | –
O=C(NCCCCl)Oc1ccc(Cl)cc1C(=O)Nc1ccc(C(F)(F)F)cc1 | < 50 | 0 | 0.2 (≈ 0.087 µg/mL) | 1 | 0.5 (≈ 0.218 µg/mL) | 17.6 | 8.8 | 44 | 53 | 15 | –
O=C(NCCCl)Oc1ccc(Br)cc1C(=O)Nc1ccc(Cl)c(Cl)c1 | < 50 | 0 | 0.2 (≈ 0.0933 µg/mL) | 2 | 0.2 (≈ 0.0933 µg/mL) | 34.5 | 6.9 | 34.5 | 53 | 15 | –
CCCNC(=O)Oc1ccc(Cl)cc1C(=O)Nc1ccc(C(=O)c2ccccc2)cc1 | < 50 | 0 | 22.9 (≈ 10 µg/mL) | 3 | 9.2 (≈ 4.02 µg/mL) | 2 | 18.7 | 0.8 | – | – | –
O=C(NCCCl)Oc1ccc(Cl)cc1C(=O)Nc1ccc(C(F)(F)F)cc1 | < 50 | 0 | 1.2 (≈ 0.505 µg/mL) | 1 | 0.5 (≈ 0.211 µg/mL) | 15.2 | 7.6 | 6.3 | – | – | –
O=C(Oc1ccc(Cl)cc1C(=O)Nc1ccc(Cl)c(Cl)c1)c1cnc(Cl)cn1 | < 100 | 0 | 1.1 (≈ 0.503 µg/mL) | 10 | 1.1 (≈ 0.503 µg/mL) | 9.2 | 10.1 | 9.2 | – | – | –
O=C(NCCCl)Oc1ccc(Cl)cc1C(=O)Nc1ccc(Cl)c(Cl)c1 | < 50 | 0 | 1.2 (≈ 0.507 µg/mL) | 2 | 1.2 (≈ 0.507 µg/mL) | 3.8 | 4.6 | 3.8 | – | – | –
O=C(NCCCCl)Oc1ccc(Br)cc1C(=O)Nc1ccc(C(=O)c2ccccc2)cc1 | < 50 | 0 | 38.9 (≈ 20.1 µg/mL) | 2 | 8.7 (≈ 4.49 µg/mL) | 1.4 | 12.6 | 0.3 | – | – | –
O=C(NCCCl)Oc1ccc(Br)cc1C(=O)Nc1ccc(C(=O)c2ccccc2)cc1 | < 50 | 0 | 40 (≈ 20.1 µg/mL) | 2 | 8 (≈ 4.01 µg/mL) | 3.1 | 24.9 | 0.6 | – | – | –
GENTAMICIN | – | – | – | – | – | – | – | – | – | – | 10.5
